# Target: T1, Retinoic acid receptor RXR-alpha (Homo sapiens) (UniProt P19793)
# T1 sequence (whole entry): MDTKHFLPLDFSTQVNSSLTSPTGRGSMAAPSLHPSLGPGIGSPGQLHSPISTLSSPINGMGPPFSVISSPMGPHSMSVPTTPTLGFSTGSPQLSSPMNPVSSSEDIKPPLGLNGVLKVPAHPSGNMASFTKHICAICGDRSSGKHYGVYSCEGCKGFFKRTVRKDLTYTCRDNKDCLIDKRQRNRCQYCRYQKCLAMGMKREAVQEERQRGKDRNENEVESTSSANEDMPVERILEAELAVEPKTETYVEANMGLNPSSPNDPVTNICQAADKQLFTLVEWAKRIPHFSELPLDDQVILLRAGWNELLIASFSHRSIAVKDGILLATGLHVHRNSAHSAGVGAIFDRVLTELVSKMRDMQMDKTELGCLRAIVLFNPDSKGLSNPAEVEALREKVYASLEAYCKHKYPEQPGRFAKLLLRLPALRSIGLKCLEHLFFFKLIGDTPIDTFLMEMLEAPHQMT
# Experiment: Activation of human RXRalpha activity expressed in COS1 cells assessed as induction ratio at 50 uM after 12 hrs by RXRE-luciferase reporter gene assay relative to untreated control
# Format: cell-based
# Conditions: COS-1
# Summary of the method: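 COS-1 cells transiently co-transfected per well with 100 ng RXRE-firefly luciferase reporter, 50 ng human RXRα expression vector and 3 ng Renilla luciferase vector using Lipofectamine 2000 for 24 h, then exposed to compound for a further 12 h. Dual-luciferase read-out. Induction ratio taken at 50 µM test concentration.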
row,Structure (SMILES),Ratio
1,O=C1c2ccccc2-c2c1c1ccc([N+](=O)[O-])cc1c(=O)n2CCCO,< 1
2,COC(=O)CCCc1ccc2c3c(n(C)c(=O)c2c1)-c1ccccc1C3=O,< 1
3,Cn1c2c(c3ccc(C(N)=O)cc3c1=O)C(=O)c1ccccc1-2,< 1
4,CN(C)c1ccc2c3c(n(CCCNC(=O)OC(C)(C)C)c(=O)c2c1)-c1ccccc1C3=O,< 1
5,COC(=O)CC(=O)Nc1ccc2c3c(n(C)c(=O)c2c1)-c1ccccc1C3=O,< 1
6,O=C1c2ccccc2-c2c1c1ccc([N+](=O)[O-])cc1c(=O)n2CCCBr,< 1
7,Cn1c2c(c3ccc(C(=O)O)cc3c1=O)C(=O)c1ccccc1-2,< 1
8,COC(CCn1c2c(c3ccc([N+](=O)[O-])cc3c1=O)C(=O)c1ccccc1-2)OC,< 1
9,COC(=O)CCC(=O)Nc1ccc2c3c(n(CCCN)c(=O)c2c1)-c1ccccc1C3=O,< 1
10,CN(C)CCCn1c2c(c3ccc(C#N)cc3c1=O)C(=O)c1cc3c(cc1-2)OCO3,< 1
11,COC(=O)CCCC(=O)Nc1ccc2c3c(n(CCCN)c(=O)c2c1)-c1ccccc1C3=O,< 1
12,COC(=O)CCn1c2c(c3ccc(Br)cc3c1=O)C(=O)c1ccccc1-2,< 1
13,Nc1ccc2c3c(n(CCCO)c(=O)c2c1)-c1ccccc1C3=O,< 1
14,O=C(O)CCn1c2c(c3ccccc3c1=O)C(=O)c1ccccc1-2,< 1
15,CNc1ccc2c3c(n(CCCNC(=O)OC(C)(C)C)c(=O)c2c1)-c1ccccc1C3=O,< 1
16,O=C1c2ccccc2-c2c1c1ccccc1c(=O)n2CCCO,< 1
17,CC(=O)Nc1ccc2c3c(n(CCCO)c(=O)c2c1)-c1ccccc1C3=O,< 1
18,Cn1c2c(c3ccc(/C=C/C(=O)O)cc3c1=O)C(=O)c1ccccc1-2,< 1
19,CC(=O)Nc1ccc2c3c(n(CCCN=[N+]=[N-])c(=O)c2c1)-c1ccccc1C3=O,< 1
20,COCCCn1c2c(c3ccc([N+](=O)[O-])cc3c1=O)C(=O)c1ccccc1-2,< 1
21,COC(=O)c1ccc2c3c(n(CCCn4ccnc4)c(=O)c2c1)-c1ccccc1C3=O,< 1
22,Cn1c2c(c3ccc(CCCC(=O)O)cc3c1=O)C(=O)c1ccccc1-2,< 1
23,O=C1c2ccccc2-c2c1c1ccc([N+](=O)[O-])cc1c(=O)n2CCCCO,< 1
24,Cn1c2c(c3ccc(I)cc3c1=O)C(=O)c1ccccc1-2,< 1
25,CC(=O)Nc1ccc2c3c(n(CCCCl)c(=O)c2c1)-c1ccccc1C3=O,< 1

row,Structure (SMILES),Ratio
1,COC(=O)c1ccc2c3c(n(CCCN4CCOCC4)c(=O)c2c1)-c1ccccc1C3=O,< 1
2,NCCCn1c2c(c3ccc(NC(=O)CCCCC(=O)O)cc3c1=O)C(=O)c1ccccc1-2,< 1
3,NCCCn1c2c(c3ccc(NC(=O)CCCC(=O)O)cc3c1=O)C(=O)c1ccccc1-2,< 1
4,CC(=O)NCCCn1c2c(c3ccc([N+](=O)[O-])cc3c1=O)C(=O)c1ccccc1-2,< 1
5,COC(=O)CCCC(=O)Nc1ccc2c3c(n(C)c(=O)c2c1)-c1ccccc1C3=O,< 1
6,COC(=O)c1ccc2c3c(n(C)c(=O)c2c1)-c1ccccc1C3=O,< 1
7,COc1ccc2c(c1)C(=O)c1c-2n(CCCN)c(=O)c2cc(N(C)C)ccc12,< 1
8,Cc1ccc2c3c(n(C)c(=O)c2c1)-c1ccccc1C3=O,< 1
9,Cn1c2c(c3ccc(Br)cc3c1=O)C(=O)c1ccccc1-2,< 1
10,N#Cc1ccc2c3c(n(CCCn4ccnc4)c(=O)c2c1)-c1ccccc1C3=O,< 1
11,O=C(O)CCn1c2c(c3ccc([N+](=O)[O-])cc3c1=O)C(=O)c1ccccc1-2,< 1
12,COc1ccc2c(c1)C(=O)c1c-2n(CCCN)c(=O)c2cc(OC)c(OC)cc12,< 1
13,CNCCCn1c2c(c3ccc(N)cc3c1=O)C(O)c1ccccc1-2 (stereo not given),< 1
14,COC(=O)CCC(=O)Nc1ccc2c3c(n(C)c(=O)c2c1)-c1ccccc1C3=O,< 1
15,NCCCn1c2c(c3ccc(NC(=O)CC(=O)O)cc3c1=O)C(=O)c1ccccc1-2,< 1
16,[N-]=[N+]=NCCn1c2c(c3ccc([N+](=O)[O-])cc3c1=O)C(=O)c1ccccc1-2,< 1
17,Cn1c2c(c3ccc(C=O)cc3c1=O)C(=O)c1ccccc1-2,< 1
18,CNc1ccc2c3c(n(CCCN)c(=O)c2c1)-c1ccccc1C3O (stereo not given),< 1
19,COCCCn1c2c(c3ccccc3c1=O)C(=O)c1ccccc1-2,< 1
20,Cn1c2c(c3ccc(NC(=O)C(=O)O)cc3c1=O)C(=O)c1ccccc1-2,< 1
21,Cn1c2c(c3ccc(/C=C/C#N)cc3c1=O)C(=O)c1ccccc1-2,< 1
22,Cn1c2c(c3ccc([N+](=O)[O-])cc3c1=O)C(=O)c1ccccc1-2,< 1
23,COC(=O)C(=O)Nc1ccc2c3c(n(C)c(=O)c2c1)-c1ccccc1C3=O,< 1
24,Cn1c2c(c3ccc(NCC(=O)O)cc3c1=O)C(=O)c1ccccc1-2,< 1
25,NCCCn1c2c(c3ccc(NC(=O)C(=O)O)cc3c1=O)C(=O)c1ccccc1-2,< 1

row,Structure (SMILES),Ratio
1,NCCCn1c2c(c3ccc(NC(=O)CCC(=O)O)cc3c1=O)C(=O)c1ccccc1-2,< 1
2,COC(=O)CCCCC(=O)Nc1ccc2c3c(n(C)c(=O)c2c1)-c1ccccc1C3=O,< 1
3,Nc1ccc2c3c(n(CCCCl)c(=O)c2c1)-c1ccccc1C3=O,< 1
4,O=C1c2ccccc2-c2c1c1ccc(Br)cc1c(=O)n2CCCn1ccnc1,< 1
5,[N-]=[N+]=NCCCn1c2c(c3ccc([N+](=O)[O-])cc3c1=O)C(=O)c1ccccc1-2,< 1
6,Cn1c2c(c3ccc(Cl)cc3c1=O)C(=O)c1ccccc1-2,< 1
7,Cn1c2c(c3ccc(CC(=O)O)cc3c1=O)C(=O)c1ccccc1-2,< 1
8,O=C1c2ccccc2-c2c1c1ccc([N+](=O)[O-])cc1c(=O)n2CCCCl,< 1
9,O=C1c2ccccc2-c2c1c1ccc(Br)cc1c(=O)n2CCCO,< 1
10,COC(=O)C#Cc1ccc2c3c(n(C)c(=O)c2c1)-c1ccccc1C3=O,< 1
11,CNc1ccc2c3c(n(CCCNC(=O)OC(C)(C)C)c(=O)c2c1)-c1ccccc1C3O (stereo not given),< 1
12,CCOC(=O)CNc1ccc2c3c(n(C)c(=O)c2c1)-c1ccccc1C3=O,< 1
13,N#Cc1ccc2c3c(n(CCCN4CCOCC4)c(=O)c2c1)-c1ccccc1C3=O,< 1
14,COC(=O)Cc1ccc2c3c(n(C)c(=O)c2c1)-c1ccccc1C3=O,< 1
15,CCOC(CCn1c2c(c3ccc([N+](=O)[O-])cc3c1=O)C(=O)c1ccccc1-2)OCC,< 1
16,Nc1ccc2c3c(n(CCCO)c(=O)c2c1)-c1ccccc1C3O (stereo not given),< 1
17,Cn1c2c(c3ccccc3c1=O)C(=O)c1ccccc1-2,< 1
18,NCCCn1c2c(c3ccc(N)cc3c1=O)C(O)c1ccccc1-2 (stereo not given),< 1
19,Cn1c2c(c3ccc(C#N)cc3c1=O)C(=O)c1ccccc1-2,< 1
20,O=CCCn1c2c(c3ccc([N+](=O)[O-])cc3c1=O)C(=O)c1ccccc1-2,< 1
21,CC(C)(C)OC(=O)NCCCn1c2c(c3ccc([N+](=O)[O-])cc3c1=O)C(=O)c1ccccc1-2,< 1
22,NC(=O)CCn1c2c(c3ccccc3c1=O)C(=O)c1ccccc1-2,< 1
23,COC(=O)/C=C/c1ccc2c3c(n(C)c(=O)c2c1)-c1ccccc1C3=O,< 1
24,CC(C)(C)OC(=O)NCCCn1c2c(c3ccc(N)cc3c1=O)C(=O)c1ccccc1-2,< 1
25,CCCCn1c2c(c3ccccc3c1=O)C(=O)c1ccccc1-2,< 1
